Measurements reported in ChEMBL document CHEMBL5653623 (J Pharmacol Exp Ther, 2015).
Calls of active or inactive are those of the source. The rule behind the calls is not given here.

Key:
[1] = target: Leucine-rich repeat serine/threonine-protein kinase 2 (Mus musculus) (UniProt Q5S006); assay: In vivo inhibition of LRRK2 in 20 weeks old MitoPark mouse kidney assessed as reduction in total LRRK2 protein level at 30 mg/kg/day administered for 15 weeks by Western blotting analysis; format: functional, organism-based
Leucine-rich repeat serine/threonine-protein kinase 2 (Mus musculus), sequence (Q5S006 whole entry): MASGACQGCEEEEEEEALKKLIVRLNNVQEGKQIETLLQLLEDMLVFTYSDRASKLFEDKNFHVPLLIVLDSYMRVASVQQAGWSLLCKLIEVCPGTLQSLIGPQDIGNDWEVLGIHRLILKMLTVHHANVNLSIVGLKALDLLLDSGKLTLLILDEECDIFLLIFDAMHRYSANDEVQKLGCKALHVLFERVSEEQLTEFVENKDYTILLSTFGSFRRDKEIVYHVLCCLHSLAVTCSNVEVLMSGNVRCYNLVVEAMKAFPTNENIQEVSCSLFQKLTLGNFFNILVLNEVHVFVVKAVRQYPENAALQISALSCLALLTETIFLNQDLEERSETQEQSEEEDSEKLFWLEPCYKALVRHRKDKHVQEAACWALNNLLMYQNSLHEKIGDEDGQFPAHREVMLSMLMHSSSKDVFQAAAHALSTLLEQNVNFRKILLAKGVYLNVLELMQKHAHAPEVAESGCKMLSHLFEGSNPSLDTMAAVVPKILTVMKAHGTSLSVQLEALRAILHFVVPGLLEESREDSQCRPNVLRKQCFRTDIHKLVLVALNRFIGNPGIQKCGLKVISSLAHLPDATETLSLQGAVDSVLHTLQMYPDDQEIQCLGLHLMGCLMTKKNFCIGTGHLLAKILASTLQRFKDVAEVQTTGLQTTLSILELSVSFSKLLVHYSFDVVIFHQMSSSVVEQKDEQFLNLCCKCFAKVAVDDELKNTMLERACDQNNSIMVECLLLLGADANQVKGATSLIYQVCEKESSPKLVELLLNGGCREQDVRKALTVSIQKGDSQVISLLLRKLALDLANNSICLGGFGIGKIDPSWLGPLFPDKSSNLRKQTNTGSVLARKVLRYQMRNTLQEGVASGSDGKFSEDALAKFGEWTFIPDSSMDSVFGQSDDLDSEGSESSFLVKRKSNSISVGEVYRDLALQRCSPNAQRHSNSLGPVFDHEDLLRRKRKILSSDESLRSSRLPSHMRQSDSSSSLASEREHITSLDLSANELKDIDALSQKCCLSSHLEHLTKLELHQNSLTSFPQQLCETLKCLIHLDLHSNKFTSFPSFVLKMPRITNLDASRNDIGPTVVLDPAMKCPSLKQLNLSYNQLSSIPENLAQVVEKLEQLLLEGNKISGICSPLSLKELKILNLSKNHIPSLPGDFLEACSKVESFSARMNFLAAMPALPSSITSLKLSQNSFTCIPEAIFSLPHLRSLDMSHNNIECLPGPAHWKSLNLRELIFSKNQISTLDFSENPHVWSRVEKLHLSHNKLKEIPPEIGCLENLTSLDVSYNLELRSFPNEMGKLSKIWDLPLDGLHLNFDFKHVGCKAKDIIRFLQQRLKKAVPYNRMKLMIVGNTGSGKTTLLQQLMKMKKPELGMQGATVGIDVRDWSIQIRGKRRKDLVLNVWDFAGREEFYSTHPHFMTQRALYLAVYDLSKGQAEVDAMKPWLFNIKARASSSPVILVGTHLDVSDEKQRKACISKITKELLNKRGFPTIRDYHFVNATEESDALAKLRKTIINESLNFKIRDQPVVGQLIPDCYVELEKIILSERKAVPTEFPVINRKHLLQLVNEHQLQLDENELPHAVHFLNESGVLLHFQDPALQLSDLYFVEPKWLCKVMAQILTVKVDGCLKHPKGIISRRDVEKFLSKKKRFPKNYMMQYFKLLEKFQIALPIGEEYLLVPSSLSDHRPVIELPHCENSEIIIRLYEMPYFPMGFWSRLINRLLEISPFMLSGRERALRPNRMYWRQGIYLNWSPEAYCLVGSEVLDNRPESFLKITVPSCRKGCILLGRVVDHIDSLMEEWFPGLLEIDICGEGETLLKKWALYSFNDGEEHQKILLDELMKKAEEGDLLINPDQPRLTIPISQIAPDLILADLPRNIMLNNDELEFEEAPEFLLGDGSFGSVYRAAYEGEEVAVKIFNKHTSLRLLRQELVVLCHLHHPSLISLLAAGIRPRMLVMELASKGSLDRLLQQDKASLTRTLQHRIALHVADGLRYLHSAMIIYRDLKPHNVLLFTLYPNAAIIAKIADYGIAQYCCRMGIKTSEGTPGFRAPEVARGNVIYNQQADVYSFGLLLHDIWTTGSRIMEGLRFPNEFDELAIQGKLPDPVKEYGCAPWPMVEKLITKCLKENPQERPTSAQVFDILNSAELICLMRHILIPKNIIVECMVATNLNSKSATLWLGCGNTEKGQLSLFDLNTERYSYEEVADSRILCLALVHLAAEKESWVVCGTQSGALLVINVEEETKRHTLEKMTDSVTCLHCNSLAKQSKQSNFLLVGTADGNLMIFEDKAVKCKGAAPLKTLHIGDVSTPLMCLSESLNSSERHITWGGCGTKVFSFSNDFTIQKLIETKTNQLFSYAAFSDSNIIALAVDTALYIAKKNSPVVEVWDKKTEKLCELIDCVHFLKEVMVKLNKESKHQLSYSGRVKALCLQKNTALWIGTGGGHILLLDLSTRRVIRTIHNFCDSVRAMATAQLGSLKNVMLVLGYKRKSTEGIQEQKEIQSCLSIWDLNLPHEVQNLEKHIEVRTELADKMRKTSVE
Summary of the method: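 MitoPark mice on drug-containing diet targeted to 30 mg/kg/day from 5 weeks of age, with the diet reformulated every 3 weeks to hold the target. Untreated-diet MitoPark and wild-type littermate controls. Killed by CO2 at 20 weeks of age. Lung and kidney taken from 5 mice per group for pSer935 and total LRRK2 immunoblots.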

[2] = target: Leucine-rich repeat serine/threonine-protein kinase 2 (Mus musculus) (UniProt Q5S006); assay: In vivo inhibition of LRRK2 in C57Bl/6 mouse brain assessed as reduction in pSer935 LRRK2 administered for 11 days and measured after 4 hrs by Western blotting analysis; format: functional, organism-based; conditions: dose 3-120 mg/kg, time 11.0 day
Summary of the method: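 Male C57Bl/6 mice, singly housed on a reversed light cycle. Fed drug diet targeted to 3, 10, 30, 60 or 120 mg/kg/day (assuming 3 g/day intake), or untreated diet, for 11 days. Killed 4, 8 or 24 h after dark-cycle onset, n = 5 per group. Cortex immunoblotted for pSer935/total LRRK2 and total LRRK2/GAPDH. Total LRRK2 detected with MJFF2 antibody.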

inhibition [1]: Active
inhibition [2]: Dose-Dependent Effect
Structure (SMILES): C[C@@H]1CN(c2cc(-c3n[nH]c4ccc(OC5(C)CC5)cc34)ncn2)C[C@H](C)O1 [MLi-2]
